For assay [1], the system named is E6SM. In words: 50% Minimum inhibitory concentration which is required to reduce cytopathogenicity induced by (196) strain of HSV-2 virus on human E6SM cells. The format is functional. The essentials: (§1)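 Confluent cell monolayers infected with 100 CCID50 virus and left 1 h for adsorption. Residual virus then removed and compound added at serial dilutions (400, 200, 100 ... µg/mL). Value is the concentration giving 50% reduction of CPE.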
A general note: Protection from cytopathic effect is a common read-out in antiviral testing.

The test system of assay [2] is E6SM. In words: 50% Minimum inhibitory concentration which is required to reduce cytopathogenicity induced by (G) strain of HSV-2 virus on human E6SM cells. The format is functional. The procedure, abridged:
as §1

The subject of assay [3] is E6SM. In words: 50% Minimum inhibitory concentration which is required to reduce cytopathogenicity induced by (KOS) strain of HSV-1 virus on human E6SM cells. The assay is classed as functional. The procedure, abridged: as §1
The subject of assay [4] is E6SM. As to the kind of experiment: 50% Minimum inhibitory concentration which is required to reduce cytopathogenicity induced by (Lyons) strain of HSV-2 virus on human E6SM cells. The assay is classed as functional. The procedure, abridged: as §1
In assay [5] the test system is E6SM. As to the kind of experiment: 50% Minimum inhibitory concentration which is required to reduce cytopathogenicity induced by (Mc Intyre) strain of HSV-1 virus on human E6SM cells. The format is functional. The essentials:
as §1

Assay [6] relates to E6SM. In words: 50% Minimum inhibitory concentration which is required to reduce cytopathogenicity induced by TK-(B2006) strain of HSV-1 virus on human E6SM cells. The assay is classed as functional. The procedure, abridged: as §1
In assay [7] the test system is HEL. In words: 50% Minimum inhibitory concentration which is required to reduce cytopathogenicity induced by TK-(B2006) strain of HSV-1 virus on human embryonic HEL cells. The assay is classed as functional. The essentials: as §1
In assay [8] the test system is HEL. As to the kind of experiment: 50% Minimum inhibitory concentration which is required to reduce cytopathogenicity induced by (G) strain of HSV-2 virus on human embryonic HEL cells. The format is functional. The essentials: as §1
The test system of assay [9] is HEL. In words: 50% Minimum inhibitory concentration which is required to reduce cytopathogenicity induced by (KOS) strain of HSV-1 virus on human embryonic HEL cells. The format is functional. The procedure, abridged: as §1
The subject of assay [10] is HEL. In words: 50% Minimum inhibitory concentration which is required to reduce cytopathogenicity induced by (Lyons) strain of HSV-2 virus on human embryonic HEL cells. The assay is classed as functional. The procedure, abridged:
as §1

The subject of assay [11] is HEL. In words: 50% Minimum inhibitory concentration which is required to reduce cytopathogenicity induced by (Mc Intyre) strain of HSV-1 virus on human embryonic HEL cells. The assay is classed as functional. The essentials:
as §1

Assay [12] is described as follows: Minimum cytotoxic concentration which causes microscopically detectable alteration of normal cell morphology after 2 days of incubation. The assay is classed as functional. The note with it: 48 h. The essentials: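 Uninfected E6SM cells exposed to compound for 2 days. Minimum concentration giving a microscopically detectable change in normal cell morphology recorded.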

For assay [13], the system named is E6SM. As to the kind of experiment: 50% Minimum inhibitory concentration which is required to reduce cytopathogenicity induced by (F) strain of HSV-1 virus on human E6SM cells. The format is functional. The essentials:
as §1

Assay [14] deals with CEM-TK(-). In words: Cytotoxic concentration which is required to reduce CEM/TK- cell viability by 50%. The format is functional. The note with it: Homo sapiens.
Assay [15] concerns CEM-TK(-). As to the kind of experiment: 50% effective concentration of compound which is required to protect Thymidine kinase deficient human CEM (CEM/TK-) cells against HIV-2. The assay is classed as functional, cell-based.
The subject of assay [16] is CCRF-CEM. As to the kind of experiment: Cytotoxic concentration which is required to reduce human CEM cell viability by 50%. The assay is classed as functional. The procedure, abridged: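 Human CEM or Molt-4 cells seeded at 7.5 × 10^5 cells/mL with varying compound concentrations. Incubated 3 days at 37 °C in humidified CO2. Viable cells counted with a Coulter counter. Value is the concentration reducing viable cell number by 50%.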

For assay [17], the system named is CCRF-CEM. As to the kind of experiment: 50% effective concentration of compound which is required to protect human CEM cells against HIV-1 induced giant cell formation. The assay is classed as functional, cell-based. The procedure, abridged:
(§2)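 CEM cells at 250000–300000 cells/mL infected with HIV-1 (IIIB) or HIV-2 (ROD) at 100 CCID50/mL. Infected cells mixed with serial compound dilutions and incubated 4 days at 37 °C. Syncytium (giant cell) formation then scored. Values averaged over two independent experiments.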

The test system of assay [18] is CCRF-CEM. As to the kind of experiment: 50% effective concentration of compound which is required to protect human CEM cells against HIV-2 induced giant cell formation. The assay is classed as functional, cell-based. The procedure, abridged:
as §2

In assay [19] the test system is MT4. In words: 50% effective concentration of compound which is required to protect human MT-4 cells against cytopathogenicity of HIV-1. The format is functional, cell-based.
Assay [20] concerns MT4. In words: 50% effective concentration of compound which is required to protect human MT-4 cells against cytopathogenicity of HIV-2. The assay is classed as functional, cell-based.
Assay [21] has as its system MT4. In words: Cytotoxic concentration which is required to reduce human MT-4 cell viability by 50%. The assay is classed as functional.
Assay [22] can be described thus: Selectivity index of HIV-1 and HIV-2 with respect to CEM cells. The assay is classed as functional, CCRF-CEM. The essentials: (§3)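 Selectivity index calculated as average CC50 divided by average EC50. Each average comes from two independent experiments, using HIV-1 (IIIB) and HIV-2 (ROD) in CEM or MT-4 cells.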
Assay [23] is described as follows: Selectivity index of HIV-1 and HIV-2 with respect to MT-4 cells. The format is functional, MT4. The essentials:
as §3

Each structure is given as a SMILES string. Values after ≈ are worked out from the molar mass of the structure shown.

A word on the CC50: it is the concentration that lowers cell viability or growth by half. Lower therefore signals greater toxicity to the cells. The term EC50 denotes the concentration giving half of the maximal effect.

For the molecule `O=c1[nH]c(=O)n([C@H]2C[C@H](O)[C@@H](CO)O2)cc1/C=C/Br` [BRIVUDINE], the MIC is greater than 400 µg/mL with E6SM [1]; 90 µg/mL (≈ 270 µM) against E6SM [2]; 0.007 µg/mL (≈ 0.021 µM) in the assay with E6SM [3]; greater than 400 µg/mL against E6SM [4]; 90 µg/mL (≈ 270 µM) against E6SM [5]; 10 µg/mL (≈ 30 µM) in the assay with E6SM [6]. Besides, the MIC in the assay with HEL [7] was 50 µg/mL (≈ 150 µM); against HEL [8] it was 30 µg/mL (≈ 90.1 µM); with HEL [9], 0.005 µg/mL (≈ 0.015 µM); against HEL [10], 5 µg/mL (≈ 15 µM); against HEL [11], 0.003 µg/mL (≈ 0.00901 µM); against E6SM [13] it was 0.02 µg/mL (≈ 0.06 µM). The MCC in assay [12] is greater than 300 µg/mL.

With `Nc1nc2c(ncn2COC(CO)CO)c(=O)[nH]1` [GANCICLOVIR], the MIC was determined as 0.006 µg/mL (≈ 0.0235 µM) against E6SM [1]; 0.002 µg/mL (≈ 0.00784 µM) in the assay with E6SM [2]; 0.001 µg/mL (≈ 0.00392 µM) in the assay on E6SM [3]; 0.002 µg/mL (≈ 0.00784 µM) with E6SM [4]; 0.003 µg/mL (≈ 0.0118 µM) with E6SM [5]; 5 µg/mL (≈ 19.6 µM) against E6SM [6]. This molecule also displayed an MIC against E6SM [13] of 0.002 µg/mL (≈ 0.00784 µM). The same molecule showed an MCC in assay [12] greater than 100 µg/mL.

Turning to `NC(=O)c1ncn([C@@H]2O[C@H](CO)[C@@H](O)[C@H]2O)n1` [RIBAVIRIN], the MIC with E6SM [1] is 150 µg/mL (≈ 614 µM); against E6SM [2] it was 50 µg/mL (≈ 205 µM); in the assay on E6SM [3], 60 µg/mL (≈ 246 µM); against E6SM [4], 100 µg/mL (≈ 409 µM); in the assay with E6SM [5], 90 µg/mL (≈ 369 µM); against E6SM [6], 150 µg/mL (≈ 614 µM). In the assay with E6SM [13], this molecule showed an MIC of 80 µg/mL (≈ 328 µM). In addition, the MCC in assay [12] is greater than 400 µg/mL.

In the case of `Cc1cn([C@H]2C[C@H](N=[N+]=[N-])[C@@H](CO)O2)c(=O)[nH]c1=O` [ZIDOVUDINE], the half-maximal cytotoxic concentration (CC50) with CEM-TK(-) [14] is greater than 200 µg/mL; in the assay on CCRF-CEM [16], greater than 100 µg/mL; with MT4 [21], 1.5 µg/mL (≈ 5.61 µM). The concentration for a half-maximal effect (EC50) in the assay on CEM-TK(-) [15] was greater than 25 µg/mL; in the assay with CCRF-CEM [17], 0.0007 µg/mL (≈ 0.00262 µM); in the assay with CCRF-CEM [18], 0.0009 µg/mL (≈ 0.00337 µM); in the assay on MT4 [19] it was 0.0005 µg/mL (≈ 0.00187 µM); with MT4 [20], 0.0007 µg/mL (≈ 0.00262 µM). The Selectivity index in [22] is greater than 100000; in assay [23], 3000.

The values above are taken from ChEMBL document CHEMBL1130413, “Novel 3'-C/N-substituted 2',3'-beta-D-dideoxynucleosides as potential chemotherapeutic agents. 1. Thymidine derivatives: synthesis, structure, and broad spectrum antiviral properties” (J Med Chem, 1997).
